Screening results from PubChem BioAssay.
Cneo AK release – Cryptococcus neoformans cell lysis inducers, primary screen, AK release luminescence, single concentration. AID 651654, 2012. actives 0.2% (n = 360,000). lysis activity, % at 15 µM. C. neoformans lysis, adenylate kinase release luminescence, 4 h; normalised: neutral wells 0, clomiphene wells 100;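 active = mean lysis activity across replicates of at least 80%, whatever share of replicates individually reach that level; inactive = mean lysis activity below 80%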
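read-out = cell lysis signal | test system = log-phase Cryptococcus neoformans yeast cells | input = cells at 5 × 10^6 per mL | medium = fresh YPD growth medium | signal = luminescent adenylate kinase detection reagent | timing = 4 h at 37 °C static, read 1 h later | dosing = single dose | controls = Clomiphene as positive lysis control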
PGC1a acetyl inh – inhibitors of PGC1a acetylation signal, primary screen, cell-based, U2OS, AlphaScreen, inhibitor mode; AlphaScreen anti-acetyl-lysine; with virally co-expressed GCN5 acetyltransferase; inhibition, % at 15.6 µM; actives 0.17% (n = 350,000); AID 651687, 2012;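 active = every replicate shows inhibition of at least 40%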;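 note: 0% = neutral control wells and 100% = positive control wells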
MITF act – activators of MITF-driven TRPM1 promoter reporter, primary screen, cell-based, SK-MEL-5, luciferase, single point; activation, % at 12.5 µM; actives 0.75% (n = 300,000); AID 588334, 2011; SK-MEL-5 TRPM1-promoter luciferase, 24 h; % of positive control, neutral wells = 0;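 active = mean activation of at least 80% with every replicate also reaching 80%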;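 note: 0% = neutral control wells and 100% = parthenolide positive control wells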
Wnt bcat act – Wnt/beta-catenin pathway activators, primary screen, cell-based, plate reader, single point. actives 1.2% (n = 300,000). AID 743398, 2014. Wnt/beta-catenin reporter cell assay, activator. activation, % at 9.35 µM; in the data active = activation above about 30%, passing the limit was not always enough;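 note: 0% = neutral control wells and 100% = positive control wells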
* hit, by the source's call. The list is not random: actives were taken first. Their share in the collection is about 1.5%.

Results for CO[C@H]1CN(C)C(=O)c2ccc(NC(=O)C3CC3)cc2OC[C@@H](C)N(Cc2ccncc2)C[C@H]1C ?
Cneo AK release: 4; PGC1a acetyl inh: 7

Results for CC(C)CN(CCOc1cccc(N2C(=O)C3=C(CCCC3)C2=O)c1)CC(C)C ?
MITF act: -16; Wnt bcat act: 42*

What do the screens show for `COC(=O)C1CCCCN1C(=O)c1ccc2oc(Cc3ccccc3)nc2c1` (configuration not stated)?
Cneo AK release: 0; PGC1a acetyl inh: 5; MITF act: 108*; Wnt bcat act: 23

What do the screens show for `O=C(Nc1nc(COc2ccccc2)cs1)C1CCC1`?
Cneo AK release: -5; PGC1a acetyl inh: -6; MITF act: 45; Wnt bcat act: 46*

Results for CCOC(=O)c1sc(Nc2ccccc2)nc1C ?
Cneo AK release: 1; PGC1a acetyl inh: -7; MITF act: 94*

Results for Cc1ccc(C(CC(=O)c2ccco2)SCCO)cc1 (configuration not stated) ?
Cneo AK release: -3; PGC1a acetyl inh: -5; MITF act: 24; Wnt bcat act: 37*

How did O=C(CSC(=S)N1CCSCC1)c1ccc(Cl)cc1 do in these assays?
MITF act: 82*; Wnt bcat act: 6

What do the screens show for `CCn1c(=S)[nH]c2cc(Cl)ccc21`?
PGC1a acetyl inh: -3; MITF act: -18; Wnt bcat act: -1

How did CCOC(=O)c1cnc(SCC(=O)c2ccccc2)nc1N do in these assays?
Cneo AK release: 1; PGC1a acetyl inh: 4; MITF act: 97*

How did CCCNC(=O)Nc1ccc2c(c1)C(=O)N(C)C[C@H](OC)[C@@H](C)CN(CCC)[C@H](C)CO2 do in these assays?
Cneo AK release: 0; PGC1a acetyl inh: 2

Results for COc1cc(/C=N/NC(=O)c2cccnc2)ccc1OC(=O)c1ccc2c(c1)OCO2 ?
Cneo AK release: -2; PGC1a acetyl inh: 3; MITF act: -2; Wnt bcat act: 46*

How did COc1ccc2nc(N3CCC(O)CC3)c(C#N)cc2c1 do in these assays?
Cneo AK release: -2; PGC1a acetyl inh: 4; MITF act: 43; Wnt bcat act: 11

How did Cc1c(Cl)cccc1NS(=O)(=O)c1ccc2c(c1)C1C=CCC1C(c1ccc(C(=O)O)cc1)N2 (configuration not stated) do in these assays?
PGC1a acetyl inh: 107*; MITF act: 13

Results for O=C(COc1ccc(Cl)cc1)Nc1ccc(Cl)cn1 ?
Cneo AK release: 2; PGC1a acetyl inh: -3; MITF act: 67

How did c1ccc2[nH]c(CCCc3nc4ccccc4[nH]3)nc2c1 do in these assays?
Cneo AK release: 1; PGC1a acetyl inh: -2; Wnt bcat act: 2

What do the screens show for `O=C(CNC(=O)c1ccccc1)OCC(=O)N1N=C(c2ccc(Cl)cc2)CC1c1ccco1` (configuration not stated)?
MITF act: 4; Wnt bcat act: 41*

How did NC(=O)c1ccc(NC(=O)CSc2nnc(-c3ccc4c(c3)OCO4)o2)cc1 do in these assays?
Cneo AK release: -1; PGC1a acetyl inh: -1; MITF act: 17; Wnt bcat act: -1

What do the screens show for `CCc1ccc(OCc2ccc(C(=O)OC)o2)cc1`?
Cneo AK release: -3; PGC1a acetyl inh: 6; MITF act: 89*; Wnt bcat act: 31*

What do the screens show for `CCN(C(=O)CN1CCN(c2ccccc2O)CC1)c1c(N)n(Cc2ccccc2)c(=O)[nH]c1=O`?
PGC1a acetyl inh: 50*; MITF act: 19

What do the screens show for `Cc1ccc(S(=O)(=O)N(C)C[C@@H]2OCCCC[C@@H](C)Oc3ccc(NC(=O)NC4CCCCC4)cc3C(=O)N([C@H](C)CO)C[C@H]2C)cc1`?
Cneo AK release: -1; PGC1a acetyl inh: -11

What do the screens show for `CCCn1c(O)c(C=Nc2ccccc2)sc1=S`?
Cneo AK release: -1; PGC1a acetyl inh: -15; MITF act: 79; Wnt bcat act: 0

What do the screens show for `CCc1nc2c(OCc3ccc(S(C)(=O)=O)cc3)cccn2c1N(C)C(=O)c1ccccc1F`?
Cneo AK release: 1; PGC1a acetyl inh: 45*; Wnt bcat act: -4

How did O=C(Nc1ccn(Cc2ccccc2)n1)c1ccc2c(c1)OCO2 do in these assays?
MITF act: 72; Wnt bcat act: 16

What do the screens show for `COc1ccc(-c2csc(-c3ccccc3)n2)c(OC)c1`?
PGC1a acetyl inh: -22; MITF act: 86*; Wnt bcat act: 13

How did Cc1ccc(-c2nnc(SCC(=O)N/N=C/c3ccccc3C(=O)O)n2-c2ccc(C)cc2)cc1 do in these assays?
Cneo AK release: 1; PGC1a acetyl inh: -7; MITF act: -2; Wnt bcat act: 1

How did O=C(NC1CCCCCCC1)c1c(O)c2ccccc2[nH]c1=O do in these assays?
Cneo AK release: -1; PGC1a acetyl inh: 5; MITF act: 100*

How did COCc1nn2c(N)c(-c3ccccc3)cnc2c1-c1ccccc1 do in these assays?
Cneo AK release: -8; PGC1a acetyl inh: 8; MITF act: 108*; Wnt bcat act: 8

How did N#C/C(=N\Nc1ccc(Br)cc1)C(=N)N1CCOCC1 do in these assays?
Cneo AK release: 2; MITF act: 92*; Wnt bcat act: 12

Results for COc1ccc(Cn2nnnc2CN(Cc2cc3ccc(C)cc3[nH]c2=O)C2CCCC2)cc1 ?
Cneo AK release: -2; PGC1a acetyl inh: 42*; MITF act: -2

How did N/C(=N\OC(=O)c1ccc(Br)cc1)c1ccccc1 do in these assays?
PGC1a acetyl inh: 4; MITF act: 70

What do the screens show for `O=C(C[C@H]1CC[C@H](NC(=O)Nc2ccc(C(F)(F)F)cc2)[C@@H](CO)O1)NCc1ccccn1`?
Cneo AK release: 1; PGC1a acetyl inh: -1

What do the screens show for `C[C@@H]1CN([C@@H](C)CO)C(=O)c2cc(NC(=O)CCC(F)(F)F)ccc2O[C@@H](C)CCCCO[C@@H]1CN(C)S(=O)(=O)c1cccs1`?
Cneo AK release: 0; PGC1a acetyl inh: -9

How did COc1cc(OC)cc(C(=O)c2c(C)c(C#N)c3ccccn23)c1 do in these assays?
Cneo AK release: -4; Wnt bcat act: -6

How did Cc1ccc(S(=O)(=O)Nc2ccc3c(c2)C(=O)N([C@H](C)CO)C[C@@H](C)[C@H](CN(C)C)OCCCC[C@@H](C)O3)cc1 do in these assays?
Cneo AK release: -2; PGC1a acetyl inh: -7

Results for CCCNC(=O)C[C@@H]1C[C@H]2c3cc(N(C)C)ccc3O[C@H]2[C@@H](CO)O1 ?
Cneo AK release: -2; PGC1a acetyl inh: -10

Results for C/C=C/c1ccc2c(c1)O[C@H](CN(C)C(=O)C1CC1)[C@H](C)CN([C@H](C)CO)S2(=O)=O ?
PGC1a acetyl inh: -5

Results for COc1ccc(OCc2cc(C(=O)N3CCCC(CO)C3)no2)c2ccccc12 (configuration not stated) ?
Cneo AK release: -12; MITF act: 22; Wnt bcat act: 33*

What do the screens show for `Brc1ccc(OCc2nc3ccccc3[nH]2)cc1`?
Cneo AK release: -19; PGC1a acetyl inh: 3; MITF act: 100*; Wnt bcat act: 36*

What do the screens show for `COc1ccc2c3c(n(C)c2c1)[C@@H](CO)N(S(C)(=O)=O)CC31CCN(C(=O)CN(C)C)CC1`?
PGC1a acetyl inh: -5
